The values below come from ChEMBL document CHEMBL1153918, “Novel fatty acid synthase (FAS) inhibitors: design, synthesis, biological evaluation, and molecular docking studies” (Bioorg Med Chem, 2009).

Data set [1] addresses Fatty acid synthase (Rattus norvegicus, UniProt P12785). The experiment in a line: Inhibition of rat liver FAS by Coomassie blue staining. Summed up:
(§1)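 Rat liver FAS purified, about 90% pure by SDS-PAGE with Coomassie staining. Enzyme, compound, NADPH and acetyl-CoA preincubated in K2HPO4 buffer pH 7.0 for 30 min at 37 °C. Malonyl-CoA then added and NADPH oxidation followed at 340 nm for 3 min at 37 °C. IC50 by linear regression, mean of triplicates. Single-point data given as % inhibition at 60 µM.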

Data set [2] concerns the target Fatty acid synthase (Rattus norvegicus) (UniProt P12785). The data set can be described thus: Inhibition of rat liver FAS at 60 uM by Coomassie blue staining. The method in brief:
as §1

Data set [3] can be described thus: Cytotoxicity against human HLF by MTT assay. Format: cell-based. As to conditions: HLF cells, read-out: TC50 (the source's name). Summed up:
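Human embryonic lung fibroblasts (HLF), viability read by MTT method. TC50 values are means of three experiments.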

The subject of data set [4] is FAS. The experiment in a line: Therapeutic index, ratio of TC50 for human HLF to IC50 for rat liver FAS. As to conditions: HLF cells (TC50). Summed up: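 In vitro therapeutic index = TC50 (HLF cells, MTT) / IC50 (purified rat liver FAS, NADPH oxidation at 340 nm).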
For data set [5], the system named is HeLa. The data set can be described thus: Cytotoxicity against human HeLa cells after 20 hrs by trypan blue exclusion assay. The format is functional, cell-based. Summed up: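 HeLa cells kept in DMEM with 10% fetal calf serum at 37 °C, 5% CO2, for 24 h. About 2.5×10^4 cells/well exposed to graded concentrations (DMSO solution) for 20 h. Cells then trypsinized and counted by trypan-blue exclusion. Three repeats gave SD.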

Data set [6] concerns HL-60. The data set can be described thus: Cytotoxicity against human HL60 cells assessed as cell viability after 2 hrs by MTT assay. The format is functional, cell-based. As to conditions: HL-60, 2 h. The method in brief:
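HL60 cells in exponential growth suspended in 1640 medium, about 2×10^4 cells/well. Serially diluted compound (DMSO solution) added, then 2 h incubation at 37 °C in 5% CO2. Viable cells counted by MTT. […] given ± SD from three repeats.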
A general note: Formazan colour is commonly taken as a measure of viable cells.

pIC50: −log10 of the molar value. A value given as a limit tells only on which side of the number the result lay.

Chain of Fatty acid synthase (P12785 whole entry): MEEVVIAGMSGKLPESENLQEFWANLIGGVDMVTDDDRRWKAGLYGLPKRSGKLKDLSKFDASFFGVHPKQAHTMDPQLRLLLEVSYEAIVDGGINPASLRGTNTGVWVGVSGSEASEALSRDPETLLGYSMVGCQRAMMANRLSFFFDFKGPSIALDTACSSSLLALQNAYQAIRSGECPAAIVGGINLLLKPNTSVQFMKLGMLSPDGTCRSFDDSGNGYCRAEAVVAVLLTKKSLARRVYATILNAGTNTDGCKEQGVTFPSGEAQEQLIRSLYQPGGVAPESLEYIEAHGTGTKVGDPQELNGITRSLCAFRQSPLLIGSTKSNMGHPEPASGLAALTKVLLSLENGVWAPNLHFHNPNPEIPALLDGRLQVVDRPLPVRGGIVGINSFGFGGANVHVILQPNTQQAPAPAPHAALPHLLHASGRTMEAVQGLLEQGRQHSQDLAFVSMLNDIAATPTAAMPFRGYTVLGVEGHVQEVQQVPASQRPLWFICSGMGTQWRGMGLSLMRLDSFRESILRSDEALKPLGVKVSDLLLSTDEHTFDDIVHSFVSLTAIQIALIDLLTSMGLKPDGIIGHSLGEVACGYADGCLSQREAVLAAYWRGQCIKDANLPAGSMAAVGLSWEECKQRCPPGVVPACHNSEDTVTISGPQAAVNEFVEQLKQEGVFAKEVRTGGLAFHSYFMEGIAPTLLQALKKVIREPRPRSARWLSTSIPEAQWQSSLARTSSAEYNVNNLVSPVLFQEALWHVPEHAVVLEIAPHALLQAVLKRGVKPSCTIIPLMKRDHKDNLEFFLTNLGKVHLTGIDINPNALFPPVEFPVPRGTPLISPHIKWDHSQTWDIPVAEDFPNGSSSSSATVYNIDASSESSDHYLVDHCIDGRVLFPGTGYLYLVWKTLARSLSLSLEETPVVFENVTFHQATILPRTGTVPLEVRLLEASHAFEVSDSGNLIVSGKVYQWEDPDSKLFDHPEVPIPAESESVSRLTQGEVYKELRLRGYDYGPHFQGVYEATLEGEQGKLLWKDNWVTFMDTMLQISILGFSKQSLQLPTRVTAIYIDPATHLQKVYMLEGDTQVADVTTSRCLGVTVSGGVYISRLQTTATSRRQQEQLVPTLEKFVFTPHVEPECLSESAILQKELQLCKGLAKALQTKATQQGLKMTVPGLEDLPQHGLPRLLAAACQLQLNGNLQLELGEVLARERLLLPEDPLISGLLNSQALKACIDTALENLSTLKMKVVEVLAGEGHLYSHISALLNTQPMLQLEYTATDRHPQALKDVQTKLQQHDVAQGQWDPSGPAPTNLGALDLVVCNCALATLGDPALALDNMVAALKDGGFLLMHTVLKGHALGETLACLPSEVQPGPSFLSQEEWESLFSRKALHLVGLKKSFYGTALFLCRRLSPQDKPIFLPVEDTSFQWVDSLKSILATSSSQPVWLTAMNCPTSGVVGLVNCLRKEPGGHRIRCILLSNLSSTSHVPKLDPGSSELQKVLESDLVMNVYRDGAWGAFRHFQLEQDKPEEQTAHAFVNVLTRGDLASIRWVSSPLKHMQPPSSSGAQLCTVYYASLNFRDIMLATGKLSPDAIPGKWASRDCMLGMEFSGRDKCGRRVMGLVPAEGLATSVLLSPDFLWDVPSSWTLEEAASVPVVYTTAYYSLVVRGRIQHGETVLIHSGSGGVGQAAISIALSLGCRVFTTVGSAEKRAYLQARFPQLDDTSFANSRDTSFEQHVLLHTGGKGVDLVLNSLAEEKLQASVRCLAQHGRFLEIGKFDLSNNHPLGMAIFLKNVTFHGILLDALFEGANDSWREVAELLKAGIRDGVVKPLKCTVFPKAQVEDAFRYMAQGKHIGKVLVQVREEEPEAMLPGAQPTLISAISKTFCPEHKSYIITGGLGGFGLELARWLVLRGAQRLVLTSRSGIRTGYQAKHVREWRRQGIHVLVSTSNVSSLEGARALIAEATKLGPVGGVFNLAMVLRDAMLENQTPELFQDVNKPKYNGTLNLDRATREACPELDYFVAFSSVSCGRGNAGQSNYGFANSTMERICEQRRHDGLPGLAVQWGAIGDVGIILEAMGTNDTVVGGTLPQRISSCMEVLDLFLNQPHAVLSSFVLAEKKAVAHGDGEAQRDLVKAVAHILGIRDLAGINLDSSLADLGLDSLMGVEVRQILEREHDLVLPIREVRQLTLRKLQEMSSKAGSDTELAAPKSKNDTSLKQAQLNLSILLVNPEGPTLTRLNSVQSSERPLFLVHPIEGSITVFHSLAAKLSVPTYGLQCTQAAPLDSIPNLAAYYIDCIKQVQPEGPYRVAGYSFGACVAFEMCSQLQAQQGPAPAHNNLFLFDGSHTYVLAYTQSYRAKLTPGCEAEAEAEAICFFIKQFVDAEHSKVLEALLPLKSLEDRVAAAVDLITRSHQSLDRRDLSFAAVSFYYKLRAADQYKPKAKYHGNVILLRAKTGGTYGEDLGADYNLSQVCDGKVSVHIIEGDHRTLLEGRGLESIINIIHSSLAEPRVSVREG
Chain of Fatty acid synthase (Rattus norvegicus) (P12785 whole entry): as above

In data set [1], `CCCCCCCC[C@@H]1OC(=O)c2ccccc2[C@H]1C(=O)O` (relative stereo) gave a negative logarithm of the IC50 (pIC50) of 4.05.
For the molecule `CCCCCCC[C@@H]1OC(=O)c2ccccc2[C@H]1C(=O)O` (relative stereo), the inhibition in data set [2] is 35.9%.
On the same count and under the same terms, the same measure for `CCCCCCCCC[C@H]1OC(=O)C(C)(C)[C@@H]1C(=O)O` (relative stereo): 23.8%.
As to `C=C1C(=O)S[C@H](CCCCCCCCC)[C@H]1C(=O)O`, the pIC50 in data set [1] is 5.64. In data set [3], the CC50 is 6.86 µM.
`CCCCCCCCCCC[C@@H]1OC(=O)c2ccccc2[C@H]1C(=O)O` (relative stereo): the selectivity ratio in data set [4] came out at 4.84. For the same molecule, the pIC50 in data set [1] is 4.71. Besides, the CC50 in data set [3] is 94.2 µM.
In data set [1], `C=C1C(=O)S[C@H](CCCCCCCCCC)[C@H]1C(=O)O` gave a negative logarithm of the IC50 (pIC50) of 5.92. Further, the CC50 in data set [3] was 6.8 µM.
As for `CCCCCCCCCC[C@@H]1OC(=O)c2ccccc2[C@H]1C(=O)O` (relative stereo), the pIC50 in data set [1] was 4.62. Further, the CC50 in data set [3] is greater than 200 µM.
For the molecule `C=C1C(=O)O[C@H](CCCCCCCC)[C@H]1C(=O)O`, the selectivity ratio in data set [4] was 5.61.
`CCCCCCCCCC[C@H]1OC(=O)C(=C(C)C)[C@@H]1C(=O)O` (relative stereo): in data set [1], the negative logarithm of the IC50 (pIC50) was 3.91. Further, in data set [3], the CC50 is greater than 200 µM.
Consider `CCCCCCCCC[C@H]1OC(=O)C(=C(C)C)[C@@H]1C(=O)O` (relative stereo), for which the inhibition in data set [2] is 38.4%.
The same measure, in the same setting: the same measure for `CCCCCCCC[C@H]1OC(=O)C(C)(C)[C@@H]1C(=O)O` (relative stereo): 16.7%; for `CCCCCC[C@@H]1OC(=O)c2ccccc2[C@H]1C(=O)O` (relative stereo): 19.4%.
For the molecule `C=C1C(=O)S[C@H](CCCCCCCC)[C@H]1C(=O)O`, the selectivity ratio in data set [4] was found to be 9.26. The negative-log IC50 (pIC50) in data set [1] is 5.59; in data set [5] it was 4.34; in data set [6] it was 5.27. The CC50 in data set [3] stood at 23.7 µM.
For `C=C1C(=O)S[C@H](CCCCCCCCCCC)[C@H]1C(=O)O`, in data set [1], the negative logarithm of the IC50 (pIC50) was 6.10. Besides, in data set [3], the CC50 was determined as 4.75 µM.
For the molecule `C=C1C(=O)S[C@H](CCCCCC)[C@H]1C(=O)O`, the selectivity ratio in data set [4] is 5.76. The pIC50 in data set [1] was 4.78. For the same molecule, in data set [3], the CC50 was found to be 96.4 µM.
The matching figures for `CCCCCCCCCCC[C@H]1OC(=O)C(=C(C)C)[C@@H]1C(=O)O` (relative stereo): 5.57, 4.56 and 153 µM.
In the case of `CCCCCCCCC[C@@H]1OC(=O)c2ccccc2[C@H]1C(=O)O` (relative stereo), the pIC50 in data set [1] was 4.53.
Take `CCCCCCCC[C@H]1OC(=O)C(=C(C)C)[C@@H]1C(=O)O` (relative stereo): in data set [2], the inhibition is 17.4%.

A word on the pIC50: it is −log10 of the IC50, conventionally taken in molar units. Broadly, the inhibition is the share of the control response that was lost under treatment. A higher inhibition goes with a strong effect.
